Source: article PMC9401513 (Clinical Cancer Research, 2021)
Where a SMILES comes first, the peptide text is derived from it. [ ]: non-standard residue; d: D form. The star is where a group is joined. Dolaproine = CO[C@@H]([C@@H]1CCCN1)[C@@H](C)C(=O)O; Dil = CC[C@H](C)[C@H](NC)[C@@H](CC(=O)O)OC; Doe = c1ccc(C[C@H](N*)c2nccs2)cc1; Aib = CC(C)(N)C(=O)O

Assays:
[1] = target: CYP3A4 (Homo sapiens, UniProt P08684); assay: Drug-drug interaction substudy with multiple-dose fluconazole; format: in vivo; conditions: PF-06647020 co-administered with multiple-dose fluconazole, 11 patients
CYP3A4, sequence (P08684 whole entry): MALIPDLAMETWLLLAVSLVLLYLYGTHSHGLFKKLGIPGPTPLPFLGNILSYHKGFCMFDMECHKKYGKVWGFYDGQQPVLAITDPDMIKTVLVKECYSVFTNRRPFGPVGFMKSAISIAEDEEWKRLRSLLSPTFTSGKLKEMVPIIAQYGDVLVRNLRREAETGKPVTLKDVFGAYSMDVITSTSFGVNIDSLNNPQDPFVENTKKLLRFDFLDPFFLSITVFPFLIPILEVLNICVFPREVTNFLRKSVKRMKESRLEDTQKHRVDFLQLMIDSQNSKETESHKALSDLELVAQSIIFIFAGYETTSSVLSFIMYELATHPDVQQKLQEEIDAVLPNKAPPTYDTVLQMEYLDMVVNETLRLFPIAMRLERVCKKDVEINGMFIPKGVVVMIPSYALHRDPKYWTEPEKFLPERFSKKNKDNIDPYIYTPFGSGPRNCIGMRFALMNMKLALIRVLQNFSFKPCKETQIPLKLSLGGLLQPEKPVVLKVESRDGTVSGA
How it was run: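 Single-dose test ADC was given alone in cycle 1 (reference) and co-administered with multiple-dose fluconazole in cycle 2 (test). Unconjugated payload exposure was measured as dose-normalized AUCinf and Cmax from noncompartmental analysis. Results were expressed as ratios of adjusted geometric means with 90% confidence intervals.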

[2] = Clinical pharmacokinetics; format: in vivo, human; conditions: 0.2 to 3.7 mg/kg every 3 weeks dose levels of PF-06647020

CC[C@H](C)[C@@H]([C@@H](CC(=O)N1CCC[C@H]1[C@H](OC)[C@@H](C)C(=O)N[C@@H](Cc1ccccc1)c1nccs1)OC)N(C)C(=O)[C@@H](NC(=O)C(C)(C)N)C(C)C [PF-06380101, auristatin-0101] (H-[Aib]V[Dil][Dolaproine]-Doe)
impact of fluconazole co-administration on overall exposure [1]: did not have a notable impact

B1: hu6M024: humanized anti-PTK7 mAb (IgG1); total antibody = conjugated or unconjugated mAb (antibody, chains of the INN, looked up, V domains shown)
VH: QVQLVQSGPEVKKPGASVKVSCKASGYTFTDYAVHWVRQAPGKRLEWIGVISTYNDYTYNNQDFKGRVTMTRDTSASTAYMELSRLRSEDTAVYYCARGNSYFYALDYWGQGTSVTVSS
VL: EIVLTQSPATLSLSPGERATLSCRASESVDSYGKSFMHWYQQKPGQAPRLLIYRASNLESGIPARFSGSGSGTDFTLTISSLEPEDFAVYYCQQSNEDPWTFGGGTKLEIK
systemic exposure (AUCtau, Cmax) versus dose [2]: generally increased in a dose-related manner | impact of fluconazole co-administration on overall exposure [1]: did not have a notable impact
